Measurements reported in publication PMC10957407 (Food Chemistry: X, 2024).
Values after ≈ are worked out from the molar mass of the structure shown. Blank lines part the entries; values can stand above or below the compound they belong to.

How the values were obtained:
1-D6 = experiment: icELISA with mAb 1-D6; assay type: binding, Balb/c mice; conditions: for CR: CR%=IC50 6-GG/IC50 test compound x100%
Method in brief: (§1)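 Ascites-derived mAbs (caprylic acid–ammonium sulfate purified) from female Balb/c mice immunized with hapten–BSA. Plates coated with hapten–OVA in carbonate buffer (0.5 mol L−1, pH 9.6), blocked with 5% skim milk, washed with PBST, and detected with goat anti-mouse IgG-HRP; reaction stopped with 2 mol L−1 H2SO4. Analyte stocks (1 mg/mL, 70% methanol) were diluted in 10% methanol-PBS. IC50 values were fitted, and cross-reactivity was calculated for capsaicinoids, gingerol derivatives and eight other compounds.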

1-F12 = experiment: icELISA with mAb 1-F12; assay type: binding, Balb/c mice; conditions: for CR: CR%=IC50 6-GG/IC50 test compound x100%
Method in brief: as §1

1-G12 = experiment: icELISA with mAb 1-G12; assay type: binding, Balb/c mice; conditions: for CR: CR%=IC50 6-GG/IC50 test compound x100%
Method in brief: as §1

3-LD3 = experiment: icELISA with mAb 3-LD3; assay type: binding
5-D8 = experiment: icELISA with mAb 5-D8; assay type: binding
2-LD2 = experiment: icELISA with mAb 2-LD2; assay type: binding
6-AT6 = experiment: icELISA with mAb 6-AT6; assay type: binding
4-AT4 = experiment: icELISA with mAb 4-AT4; assay type: binding
5-3H1 = experiment: icELISA with mAb 5-3H1; assay type: binding
[1] = mAb 1-D6, specific evaluation (Table 1, Fig. 3C)
[2] = mAb 1-F12, specific evaluation (Table 1, Fig. 3B)
[3] = mAb 1-G12, specific evaluation (Table 1, Fig. 3D)
[4] = coating antigen Hapten 1-OVA, mAb 1-D6
[5] = coating antigen Hapten 2-OVA, mAb 1-D6
[6] = coating antigen Hapten 3-OVA, mAb 1-D6
[7] = coating antigen Hapten 4-OVA, mAb 1-D6
[8] = coating antigen Hapten 5-OVA, mAb 1-D6
[9] = coating antigen Hapten 6-OVA, mAb 1-D6
[10] = coating antigen Hapten 1-OVA, mAb 1-F12
[11] = coating antigen Hapten 2-OVA, mAb 1-F12
[12] = coating antigen Hapten 3-OVA, mAb 1-F12
[13] = coating antigen Hapten 4-OVA, mAb 1-F12
[14] = coating antigen Hapten 5-OVA, mAb 1-F12 (optimal combination)
[15] = coating antigen Hapten 6-OVA, mAb 1-F12
[16] = coating antigen Hapten 1-OVA, mAb 1-G12
[17] = coating antigen Hapten 2-OVA, mAb 1-G12
[18] = coating antigen Hapten 3-OVA, mAb 1-G12
[19] = coating antigen Hapten 4-OVA, mAb 1-G12
[20] = coating antigen Hapten 5-OVA, mAb 1-G12
[21] = coating antigen Hapten 6-OVA, mAb 1-G12

SMILES: COc1cccc(CNC(=O)CC#N)c1 [2-Cyano-N-(3-methoxybenzyl) acetamide]
IC50 (1-D6; [1]): >4 µg/mL | CR (1-D6; mAb 1-D6): <1.48% | IC50 (1-F12; [2]): >4 µg/mL | CR (1-F12; mAb 1-F12): <12.66% | IC50 (1-G12; [3]): >4 µg/mL | CR (1-G12; mAb 1-G12): <14.01%

SMILES: CCCCCCCC(=O)CCc1cc(OC)c(O)c(C(=O)O)c1 [2-hydroxy-3-methoxy-5-(3-oxodecyl) benzoic acid]
IC50 (1-D6; [1]): 1.9528 µg/mL (≈ 6.06 µM) | CR (1-D6; mAb 1-D6): 3.03% | IC50 (1-F12; [2]): >4 µg/mL | CR (1-F12; mAb 1-F12): <12.66% | IC50 (1-G12; [3]): >4 µg/mL | CR (1-G12; mAb 1-G12): <14.01%

SMILES: COc1cc(CCC(=O)O)ccc1O [3-(4-Hydroxy-3-methoxyphenyl) propionic Acid]
IC50 (1-D6; [1]): 2.17533 µg/mL (≈ 11.1 µM) | CR (1-D6; mAb 1-D6): 2.72% | IC50 (1-F12; [2]): >4 µg/mL | CR (1-F12; mAb 1-F12): <12.66% | IC50 (1-G12; [3]): >4 µg/mL | CR (1-G12; mAb 1-G12): <14.01%

More lines, main results first:

IC50 (5-D8; coating antigen Hapten 1-OVA): 0.03987 µg/mL (≈ 0.131 µM) | IC50 (5-D8; coating antigen Hapten 2-OVA): 0.54041 µg/mL (≈ 1.77 µM) | IC50 (5-D8; coating antigen Hapten 3-OVA): 0.56457 µg/mL (≈ 1.85 µM) | IC50 (5-D8; coating antigen Hapten 4-OVA): 0.02878 µg/mL (≈ 0.0942 µM) | IC50 (5-D8; coating antigen Hapten 5-OVA): 0.04559 µg/mL (≈ 0.149 µM) | IC50 (1-D6; [4]): >4 µg/mL | IC50 (1-D6; [5]): >4 µg/mL | IC50 (1-D6; [6]): >4 µg/mL | IC50 (1-D6; [7]): 0.91716 µg/mL (≈ 3 µM) | IC50 (1-D6; [8]): 0.93917 µg/mL (≈ 3.08 µM) | IC50 (1-D6; [9]): 0.26434 µg/mL (≈ 0.866 µM) | IC50 (1-D6; [1]): >4 µg/mL | IC50 (6-AT6; coating antigen Hapten 1-OVA): >4 µg/mL | IC50 (6-AT6; coating antigen Hapten 2-OVA): >4 µg/mL | IC50 (6-AT6; coating antigen Hapten 3-OVA): >4 µg/mL | IC50 (6-AT6; coating antigen Hapten 4-OVA): >4 µg/mL | IC50 (6-AT6; coating antigen Hapten 5-OVA): >4 µg/mL | IC50 (6-AT6; coating antigen Hapten 6-OVA): >4 µg/mL | IC50 (1-F12; [10]): 0.58442 µg/mL (≈ 1.91 µM) | IC50 (1-F12; [11]): >4 µg/mL | IC50 (1-F12; [12]): >4 µg/mL | IC50 (1-F12; [13]): 0.79654 µg/mL (≈ 2.61 µM) | IC50 (1-F12; [14]): 0.48151 µg/mL | IC50 (1-F12; [15]): 1.35443 µg/mL (≈ 4.43 µM) | IC50 (4-AT4; coating antigen Hapten 1-OVA): 0.00502 µg/mL (≈ 0.0164 µM) | IC50 (4-AT4; coating antigen Hapten 2-OVA): 0.13283 µg/mL (≈ 0.435 µM) | IC50 (4-AT4; coating antigen Hapten 3-OVA): 0.27036 µg/mL (≈ 0.885 µM) | IC50 (4-AT4; coating antigen Hapten 4-OVA): 0.00651 µg/mL (≈ 0.0213 µM) | IC50 (4-AT4; coating antigen Hapten 5-OVA): 0.00379 µg/mL (≈ 0.0124 µM) | IC50 (1-G12; [16]): 1.22906 µg/mL (≈ 4.02 µM) | IC50 (1-G12; [17]): >4 µg/mL | IC50 (1-G12; [18]): >4 µg/mL | IC50 (1-G12; [19]): 0.83506 µg/mL (≈ 2.73 µM) | IC50 (1-G12; [20]): 0.33939 µg/mL (≈ 1.11 µM) | IC50 (1-G12; [21]): 0.66185 µg/mL (≈ 2.17 µM) | IC50 (1-G12; [3]): 1.22906 µg/mL (≈ 4.02 µM) | IC50 (5-3H1; coating antigen Hapten 1-OVA): 1.15967 µg/mL (≈ 3.8 µM) | IC50 (5-3H1; coating antigen Hapten 2-OVA): 0.547 µg/mL (≈ 1.79 µM) | IC50 (5-3H1; coating antigen Hapten 3-OVA): 0.79417 µg/mL (≈ 2.6 µM) | IC50 (5-3H1; coating antigen Hapten 4-OVA): 0.02586 µg/mL (≈ 0.0847 µM) | IC50 (5-3H1; coating antigen Hapten 5-OVA): 0.10327 µg/mL (≈ 0.338 µM)
SMILES: COc1cc(CNC(=O)CCCC/C=C/C(C)C)ccc1O [CPC, Capsaicin]
IC50 (3-LD3; coating antigen Hapten 2-OVA): 0.01016 µg/mL (≈ 0.0333 µM) | IC50 (3-LD3; coating antigen Hapten 3-OVA): 0.03008 µg/mL (≈ 0.0985 µM) | IC50 (3-LD3; coating antigen Hapten 4-OVA): 0.00387 µg/mL (≈ 0.0127 µM) | IC50 (2-LD2; coating antigen Hapten 1-OVA): 0.11875 µg/mL (≈ 0.389 µM) | IC50 (2-LD2; coating antigen Hapten 2-OVA): 0.00961 µg/mL (≈ 0.0315 µM) | IC50 (2-LD2; coating antigen Hapten 3-OVA): 0.01715 µg/mL (≈ 0.0562 µM) | IC50 (2-LD2; coating antigen Hapten 4-OVA): 0.00119 µg/mL (≈ 0.0039 µM) | CR (1-D6; mAb 1-D6): <1.48% | CR (1-F12; mAb 1-F12): 86.62% | CR (1-G12; mAb 1-G12): 45.61%

IC50 (5-D8; coating antigen Hapten 1-OVA): 0.00582 µg/mL (≈ 0.0189 µM) | IC50 (5-D8; coating antigen Hapten 2-OVA): 0.16652 µg/mL (≈ 0.542 µM) | IC50 (5-D8; coating antigen Hapten 3-OVA): 0.05575 µg/mL (≈ 0.181 µM) | IC50 (5-D8; coating antigen Hapten 4-OVA): 0.0109 µg/mL (≈ 0.0355 µM) | IC50 (5-D8; coating antigen Hapten 5-OVA): 0.01319 µg/mL (≈ 0.0429 µM) | IC50 (1-D6; [4]): 0.96982 µg/mL (≈ 3.15 µM) | IC50 (1-D6; [5]): >4 µg/mL | IC50 (1-D6; [6]): >4 µg/mL | IC50 (1-D6; [7]): 0.70128 µg/mL (≈ 2.28 µM) | IC50 (1-D6; [8]): 0.58873 µg/mL (≈ 1.91 µM) | IC50 (1-D6; [9]): 0.16792 µg/mL (≈ 0.546 µM) | IC50 (1-D6; [1]): 0.96982 µg/mL (≈ 3.15 µM) | IC50 (6-AT6; coating antigen Hapten 1-OVA): >4 µg/mL | IC50 (6-AT6; coating antigen Hapten 2-OVA): >4 µg/mL | IC50 (6-AT6; coating antigen Hapten 3-OVA): >4 µg/mL | IC50 (6-AT6; coating antigen Hapten 4-OVA): >4 µg/mL | IC50 (6-AT6; coating antigen Hapten 5-OVA): 1.46054 µg/mL (≈ 4.75 µM) | IC50 (6-AT6; coating antigen Hapten 6-OVA): >4 µg/mL | IC50 (1-F12; [10]): 0.55714 µg/mL (≈ 1.81 µM) | IC50 (1-F12; [11]): >4 µg/mL | IC50 (1-F12; [12]): >4 µg/mL | IC50 (1-F12; [13]): 0.41585 µg/mL (≈ 1.35 µM) | IC50 (1-F12; [14]): 0.14358 µg/mL | IC50 (1-F12; [15]): 0.8841 µg/mL (≈ 2.88 µM) | IC50 (1-F12; [2]): 0.55714 µg/mL (≈ 1.81 µM) | IC50 (4-AT4; coating antigen Hapten 1-OVA): 0.00581 µg/mL (≈ 0.0189 µM) | IC50 (4-AT4; coating antigen Hapten 2-OVA): 0.05733 µg/mL (≈ 0.186 µM) | IC50 (4-AT4; coating antigen Hapten 3-OVA): 0.25387 µg/mL (≈ 0.826 µM) | IC50 (4-AT4; coating antigen Hapten 4-OVA): 0.01068 µg/mL (≈ 0.0347 µM) | IC50 (4-AT4; coating antigen Hapten 5-OVA): 0.00313 µg/mL (≈ 0.0102 µM) | IC50 (1-G12; [16]): 0.70085 µg/mL (≈ 2.28 µM) | IC50 (1-G12; [17]): >4 µg/mL | IC50 (1-G12; [18]): >4 µg/mL | IC50 (1-G12; [19]): 0.72469 µg/mL (≈ 2.36 µM) | IC50 (1-G12; [20]): 0.37358 µg/mL (≈ 1.22 µM) | IC50 (1-G12; [21]): 0.35151 µg/mL (≈ 1.14 µM) | IC50 (1-G12; [3]): 0.70085 µg/mL (≈ 2.28 µM) | IC50 (5-3H1; coating antigen Hapten 1-OVA): 0.01598 µg/mL (≈ 0.052 µM) | IC50 (5-3H1; coating antigen Hapten 2-OVA): 0.10263 µg/mL (≈ 0.334 µM) | IC50 (5-3H1; coating antigen Hapten 3-OVA): 0.25386 µg/mL (≈ 0.826 µM) | IC50 (5-3H1; coating antigen Hapten 4-OVA): 0.01135 µg/mL (≈ 0.0369 µM) | IC50 (5-3H1; coating antigen Hapten 5-OVA): 0.03124 µg/mL (≈ 0.102 µM)
SMILES: COc1cc(CNC(=O)CCCCCCC(C)C)ccc1O [DCPC, dihydrocapsaicin]
IC50 (3-LD3; coating antigen Hapten 2-OVA): 0.00124 µg/mL (≈ 0.00403 µM) | IC50 (3-LD3; coating antigen Hapten 3-OVA): 0.00062 µg/mL (≈ 0.00202 µM) | IC50 (3-LD3; coating antigen Hapten 4-OVA): 0.00184 µg/mL (≈ 0.00599 µM) | IC50 (2-LD2; coating antigen Hapten 1-OVA): 0.00947 µg/mL (≈ 0.0308 µM) | IC50 (2-LD2; coating antigen Hapten 2-OVA): 0.00485 µg/mL (≈ 0.0158 µM) | IC50 (2-LD2; coating antigen Hapten 3-OVA): 0.00154 µg/mL (≈ 0.00501 µM) | IC50 (2-LD2; coating antigen Hapten 4-OVA): 0.00073 µg/mL (≈ 0.00237 µM) | CR (1-D6; mAb 1-D6): 6.10% | CR (1-F12; mAb 1-F12): 90.86% | CR (1-G12; mAb 1-G12): 79.99%
